# High-throughput results deposited in PubChem BioAssay by several laboratories.
# An excerpt weighted towards active compounds, which were near 1.6% of everything screened.
# FLuc stim CS: FLuc activators, initial screening, artefact control for FLuc-dependent activation tests, biochemical, ATPlite luminescence | Luciferin 4-monooxygenase (Photinus pyralis), P08659 | ATPlite luciferase biochemical, 10 min; 0 = ATP-free wells, 1 = DMSO control | activation factor at 10 µM | 200,000 tested, under 10 active | AID 1027, 2008;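 active = luciferase activation factor, scaled between plate controls, of at least 2 with compound at 10 µM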
# Target sequence (P08659 whole entry, looked up): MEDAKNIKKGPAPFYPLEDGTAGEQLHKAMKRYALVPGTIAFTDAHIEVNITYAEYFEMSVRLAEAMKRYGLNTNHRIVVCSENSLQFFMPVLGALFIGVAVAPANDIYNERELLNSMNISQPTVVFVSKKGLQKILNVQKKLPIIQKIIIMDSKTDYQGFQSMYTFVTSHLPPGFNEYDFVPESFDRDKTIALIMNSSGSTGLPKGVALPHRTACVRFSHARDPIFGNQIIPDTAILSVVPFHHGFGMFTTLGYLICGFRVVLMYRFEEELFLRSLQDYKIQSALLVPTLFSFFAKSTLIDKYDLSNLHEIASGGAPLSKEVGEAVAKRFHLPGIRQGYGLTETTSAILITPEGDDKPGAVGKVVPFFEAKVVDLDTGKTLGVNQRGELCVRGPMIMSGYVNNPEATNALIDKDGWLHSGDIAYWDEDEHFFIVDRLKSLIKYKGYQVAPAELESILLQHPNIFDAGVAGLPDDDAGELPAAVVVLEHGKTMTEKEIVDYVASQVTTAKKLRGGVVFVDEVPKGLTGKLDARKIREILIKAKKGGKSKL
#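 Assay system: Luciferase/luciferin reagent mix; Medium: PBS as buffer for the ATP substrate; Dosing: test compounds dosed from 2 mM stocks in 100% DMSO; Times: 10 min, room temperature; Signal: luminescence from luciferase reaction; Read-out: luciferase activation; Controls: No-ATP low control, compound-free enzyme-plus-ATP high control.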
# FLuc inhib CS: firefly luciferase enzyme inhibitors, primary screen, artefact control for luciferase-based inhibitor screens, biochemical, luminescence, ATPLite; Luciferin 4-monooxygenase (Photinus pyralis), P08659; 10 min; inhibition, % at 10 µM; hit rate 1.5% among 200,000; AID 1006, 2008;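 active = inhibition above about 50% when tested at 10 µM, limit read from the data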
# PPC-1+TRAIL kill: compounds killing PPC-1 cancer cells with TRAIL present, primary screen, TRAIL potentiator project, ATPLite luminescence, uHTS; AID 1443, 2008; PPC-1 cells + TRAIL, ATPLite viability luminescence; cell killing (% activity), % at 4 µM or 5 µM; hit rate 0.41% among 220,000;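 active = cell killing above 50% in the first pass at 4 µM, then a duplicate retest at 5 µM averaging 50% or more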;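 note: plate controls were cells with TRAIL plus DMSO for no effect and medium-only wells lacking cells for full effect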
# Platelet DG rel: inhibitors of platelet dense granule secretion, primary screen, cell-based, MLPCN, human platelets. human platelet-rich plasma, SFLLRN dense granule ATP release, luminescence. inhibition, %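 (compounds screened at 7.5 µM in platelet-rich plasma)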. hit rate 0.22% among 300,000;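 active = mean replicate score, as percent of positive control, at or above 50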
# C8 TRAIL sens: viability loss with TRAIL in NB7+C8 cells, primary screen, TRAIL sensitizer project, cell-based, ATPlite luminescence | inhibition (viability loss, TRAIL sensitization), % at 10 µM | hit rate 1% among 360,000 | AID 624354, 2012;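 active = compounds causing at least 50% loss of cell viability in the single-dose screen, relative to plate controls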
# An asterisk follows results filed as active; / = no result given.
SMILES,FLuc stim CS,FLuc inhib CS,PPC-1+TRAIL kill,Platelet DG rel,C8 TRAIL sens
CCOc1ccc(C(=O)Nc2ccc3c(c2)OCCO3)cc1,/,/,/,28,55*
O=C(Nc1ccc(CN2CCOCC2)cc1)c1cc2ccccn2n1,0.2,78*,49,8,-8
COc1ccc(NC(=O)c2cc(-c3ccncc3)nc3ccc(Br)cc23)cc1OC,/,/,/,0,54*
CCC(C)N(CC(=O)Nc1cccc(C)c1C)C(=O)CCl (stereo not drawn),1.1,-7,9,3,97*
COc1ccc(C2C(=O)c3ccccc3C2=O)cc1OC,0.2,82*,33,-6,5
C=CCNC(=O)/C(C#N)=C/c1ccc2c(c1)OCCO2,0.5,50*,16,11,-2
COc1cccc(/C=N/n2c(N)nc3ccccc32)c1OC,0.9,9,-4,-5,14
CCOc1ccccc1C=C1CCc2ccccc2C1=O,/,/,/,/,4
CN(C)c1ccc(N=Nc2nccs2)cc1,/,/,/,/,77*
COc1ccccc1CNC(=O)C1(C)CCN1C(=O)C1(c2ccccc2)CC1 (stereo not drawn),/,/,/,/,-13
CC(=O)Nc1ccc(-c2ccnc3c2CC(C(=O)Nc2cccc(N(C)C)c2)O3)cc1 (stereo not drawn),/,/,/,/,5
O=[N+]([O-])c1ccc(Sc2ccncn2)c([N+](=O)[O-])c1,/,/,/,/,53*
CCOc1ccc(-c2cc(N3C(=O)Nc4ccccc4N3O)on2)cc1,0.2,76*,7,-2,56*
CCCc1cc(C(=O)Nc2nccs2)cs1,0.4,61*,38,-10,41
Cc1nc(Cc2nnc(SCC(=O)N(C)c3ccccc3)o2)cs1,/,/,/,2,-5
Cc1ccc(-c2nnc(NC(=O)c3ccco3)s2)cc1,/,/,/,5,68*
O=C1c2ccccc2C(c2nnnn2Cc2ccccc2)N1CCCN1CCOCC1 (stereo not drawn),/,/,/,/,9
CCCCNC(=O)C(NC(=O)c1cccs1)C(=O)c1ccccc1 (stereo not drawn),/,/,/,/,-13
CS(=O)(=O)c1nc(-c2ccc(Br)cc2)cc(-c2ccccc2)c1C#N,1.1,-7,31,-4,88*
O=C(NNC(=O)c1cccs1)c1cccc(F)c1,/,/,/,-5,12
CCOC(=O)c1c(N)sc(C(=O)Nc2ccccc2F)c1C,0.2,75*,37,23,45
N/C(=N\OC(=O)c1ccco1)c1cccc([N+](=O)[O-])c1,0.6,39,9,11,-1
COc1ccc2cc1Oc1ccc(cc1)CC1c3c(cc(OC)c4c3Oc3cc5c(cc3O4)CCNC5C2)CCN1C (stereo not drawn),/,/,23,0,93*
COCCCNc1ccn2nc(-c3ccccc3)cc2n1,/,/,/,/,53*
Cc1cccc(C(=O)O/N=C(\N)c2ccc(Cl)cc2)c1,/,/,/,14,34
SMILES,FLuc stim CS,FLuc inhib CS,PPC-1+TRAIL kill,Platelet DG rel,C8 TRAIL sens
O=C(Nc1ccc(NC(=O)c2ccco2)nc1)c1cccnc1,0.4,62*,30,1,20
CCN(CC)c1ccc(/C=N/NC(=O)c2ccco2)cc1,0.2,79*,30,2,52*
COC(=O)[C@]12CCCCC=C1N(Cc1ccc(Cl)cc1Cl)C(=O)[C@H](CC(=O)N1CCCC1)C2,/,/,/,/,11
O=C(/C=C/c1cccs1)c1ccc(Br)cc1,0.4,61*,4,1,11
NC1=C(Br)C(=O)c2ncccc2C1=O,/,/,/,/,95*
Cc1cccnc1Sc1c([N+](=O)[O-])ncn1C,1,-3,10,3,-4
COc1ccc(CN2C(=O)CSCC2(C)C(=O)Nc2c(C)cccc2C)cc1 (stereo not drawn),/,/,/,/,29
